ChEMBL document CHEMBL2439960, “Pharmacokinetics, metabolism, and in vivo efficacy of the antimalarial natural product bromophycolide A” (ACS Med Chem Lett, 2013)

Experiments:
[1] = AUC in BALB/c mouse at 23 mg/kg, ip after 1 to 24 hrs by LC-MS/MS analysis; assay type: ADME, organism-based; set-up: dose 23 mg/kg, route intraperitoneal; conditions: plasma
Method in brief: (§1)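 Healthy mice given one 23 mg/kg dose, IV or IP. Plasma concentrations plotted as mean ± SD, n=3. Kinetics fitted as a first-order elimination process.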

[2] = AUC in BALB/c mouse at 23 mg/kg, iv after 1 to 24 hrs by LC-MS/MS analysis; assay type: ADME, organism-based; set-up: dose 23 mg/kg, route intravenous; conditions: plasma; method in brief: as §1
[3] = tested on: Liver; assay: Metabolic stability in human liver S9 fraction at 10 uM after 4 hrs by LC-MS analysis; assay type: ADME, subcellular; conditions: s9, 4 h
Method in brief: (§2)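 Initial incubations with the human liver S9 or microsomal fraction lasted 4 h.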

[4] = Drug degradation in mouse serum at 150 uM after 48 hrs by HPLC analysis; assay type: ADME, cell-free; conditions: read-out: Drug degradation
Method in brief: (§3)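 Compound incubated in mouse serum at 37 °C. Remaining compound measured at 24 h and 48 h.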

[5] = Metabolic stability in human Liver S9 fraction assessed as formation of metabolite M5 at 10 uM by LC-MS analysis in presence of UDPGA; assay type: ADME, subcellular; conditions: s9, 10 µM
Method in brief: (§4)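 Reaction products from S9 or microsomal incubations with NADPH analysed by LC-MS. Runs without UDPGA were checked for hydroxylated (m/z 677) and doubly hydroxylated (m/z 693) species. Runs with UDPGA were checked for a glucuronide (m/z 837).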

[6] = Drug metabolism in human liver S9 fraction at 10 uM after 24 hrs by LC-MS analysis; assay type: ADME, subcellular; conditions: read-out: Drug metabolism
Method in brief: (§5)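 Compound incubated with human liver S9 or microsomal fractions for 24 h, extended from 4 h, with NADPH and with or without UDPGA. Loss of parent compound followed over time, sampled at 6 and 24 h. In vitro t1/2 and CLint calculated from the loss.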

[7] = tested on: Liver microsomes; assay: Metabolic stability in human liver microsomes assessed as formation of metabolite M3 at 10 uM by LC-MS analysis in presence of NADPH and absence of UDPGA; assay type: ADME, Microsome; method in brief: as §4
[8] = Metabolic stability in human liver cytosolic subcellular fraction at 10 uM after 4 hrs by LC-MS analysis; assay type: ADME; conditions: cytosol
[9] = Apparent volume of distribution in BALB/c mouse at 23 mg/kg, iv after 1 to 24 hrs by LC-MS/MS analysis; assay type: ADME, organism-based; set-up: dose 23 mg/kg, route intravenous; conditions: in vivo, read-out: Vd(app); method in brief: as §1
[10] = tested on: Liver; assay: Half life in human liver S9 fraction at 10 uM after 24 hrs by LC-MS analysis; assay type: ADME, subcellular; conditions: s9, 24 h; method in brief: as §5
[11] = tested on: Liver microsomes; assay: Half life in human liver microsomes at 10 uM after 24 hrs by LC-MS analysis in absence of UDPGA; assay type: ADME, Microsome; method in brief: as §5
[12] = Initial plasma concentration in BALB/c mouse at 23 mg/kg, iv after 1 to 24 hrs by LC-MS/MS analysis; assay type: ADME, organism-based; set-up: dose 23 mg/kg, route intravenous; method in brief: as §1
[13] = Metabolic stability in human liver S9 fraction assessed as formation of metabolite M1 at 10 uM by LC-MS analysis in presence of NADPH and absence of UDPGA; assay type: ADME, subcellular; conditions: s9, 10 µM; method in brief: as §4
[14] = tested on: Liver microsomes; assay: Metabolic stability in human liver microsomes assessed as formation of metabolite M1 at 10 uM by LC-MS analysis in presence of NADPH and absence of UDPGA; assay type: ADME, Microsome; method in brief: as §4
[15] = Metabolic stability in human liver S9 fraction assessed as formation of metabolite M2 at 10 uM by LC-MS analysis in presence of NADPH and absence of UDPGA; assay type: ADME, subcellular; conditions: s9, 10 µM; method in brief: as §4
[16] = tested on: Liver microsomes; assay: Half life in human liver microsomes at 10 uM after 24 hrs by LC-MS analysis in presence of UDPGA; assay type: ADME, Microsome; method in brief: as §5
[17] = Plasma clearance in BALB/c mouse at 23 mg/kg, iv after 1 to 24 hrs by LC-MS/MS analysis; assay type: ADME, organism-based; set-up: dose 23 mg/kg, route intravenous; method in brief: as §1
[18] = tested on: Liver microsomes; assay: Metabolic stability in human liver microsomes assessed as formation of metabolite M4 at 10 uM by LC-MS analysis in presence of NADPH and absence of UDPGA; assay type: ADME, Microsome; method in brief: as §4
[19] = Metabolic stability in human liver S9 fraction assessed as formation of metabolite M3 at 10 uM by LC-MS analysis in presence of NADPH and absence of UDPGA; assay type: ADME, subcellular; conditions: s9, 10 µM; method in brief: as §4
[20] = Drug metabolism in human liver microsomes at 10 uM after 24 hrs by LC-MS analysis in absence of UDPGA; assay type: ADME, Microsome; conditions: read-out: Drug metabolism; method in brief: as §5
[21] = Half life in BALB/c mouse at 23 mg/kg, iv after 1 to 24 hrs by LC-MS/MS analysis; assay type: ADME, organism-based; set-up: dose 23 mg/kg, route intravenous; conditions: in vivo; method in brief: as §1
[22] = tested on: Liver microsomes; assay: Metabolic stability in human liver microsomes at 10 uM after 4 hrs by LC-MS analysis; assay type: ADME, Microsome; method in brief: as §2
[23] = tested on: Plasmodium falciparum; assay: Antiplasmodial activity against chloroquine-resistant Plasmodium falciparum Dd2 infected in erythrocytes assessed as parasite growth inhibition after 72 hrs by SYBR green I staining-based fluorescence assay; assay type: functional, organism-based; conditions: Dd2, 72 h
[24] = tested on: Serum; assay: Metabolic stability in mouse serum at 150 uM after 24 hrs by HPLC analysis; assay type: ADME, cell-free; method in brief: as §3
[25] = Tmax in BALB/c mouse at 23 mg/kg, ip after 1 to 24 hrs by LC-MS/MS analysis; assay type: ADME, organism-based; set-up: dose 23 mg/kg, route intraperitoneal; conditions: in vivo; method in brief: as §1
[26] = tested on: Mus musculus; assay: Toxicity in Swiss Webster mouse at 5 to 10 mg/kg, ip qd administered on day 2 to 5; assay type: organism-based; set-up: dose 5-10 mg/kg, route intraperitoneal; conditions: in vivo
[27] = tested on: Plasmodium yoelii; assay: Antimalarial activity against Plasmodium yoelii infected in Swiss Webster mouse assessed as decrease in parasite load at 10 mg/kg, ip qd administered on day 2 to 5 by Hoechst 33342 staining-based FACS analysis relative to control; assay type: functional; set-up: scale not given: the % may be the effect or the level left; conditions: route intraperitoneal
Method in brief: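 Mice infected with Plasmodium yoelii, dosed once daily at 5 or 10 mg/kg. Vehicle-only injected mice served as controls. Parasitemia was measured by FACS, including 24 h after the first dose, after the second dose, and at the end of the four-day trial.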

[28] = tested on: Liver microsomes; assay: Metabolic stability in human liver microsomes assessed as formation of metabolite M2 at 10 uM by LC-MS analysis in presence of NADPH and absence of UDPGA; assay type: ADME, Microsome; method in brief: as §4
[29] = Metabolic stability in human liver S9 fraction assessed as formation of metabolite M4 at 10 uM by LC-MS analysis in presence of NADPH and absence of UDPGA; assay type: ADME, subcellular; conditions: s9, 10 µM; method in brief: as §4
[30] = tested on: Mus musculus; assay: Drug absorption rate constant in BALB/c mouse at 23 mg/kg, ip after 1 to 24 hrs by LC-MS/MS analysis; assay type: ADME, organism-based; set-up: dose 23 mg/kg, route intraperitoneal; conditions: in vivo; method in brief: as §1
[31] = Half life in human liver S9 fraction at 10 uM after 24 hrs by LC-MS analysis in presence of UDPGA; assay type: ADME, subcellular; conditions: s9, 24 h; method in brief: as §5
[32] = Cmax in BALB/c mouse at 23 mg/kg, ip after 1 to 24 hrs by LC-MS/MS analysis; assay type: ADME, organism-based; set-up: dose 23 mg/kg, route intraperitoneal; conditions: in vivo; method in brief: as §1
[33] = tested on: Liver microsomes; assay: Intrinsic clearance in human liver microsomes at 10 uM after 24 hrs by LC-MS analysis in absence of UDPGA; assay type: ADME, Microsome; method in brief: as §5
[34] = Metabolic stability in human liver S9 fraction at 10 uM after 24 hrs by LC-MS analysis in absence of S9 enzyme and NADPH; assay type: ADME, subcellular; conditions: s9, 24 h
Method in brief: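 Control incubations for the S9 metabolism assay run over 24 h, lacking either the enzyme or NADPH.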

[35] = Elimination rate constant in BALB/c mouse at 23 mg/kg, iv after 1 to 24 hrs by LC-MS/MS analysis; assay type: ADME, organism-based; set-up: dose 23 mg/kg, route intravenous; conditions: in vivo; method in brief: as §1
[36] = Drug metabolism in human liver S9 fraction at 10 uM after 24 hrs by LC-MS analysis in presence of UDPGA; assay type: ADME, subcellular; conditions: s9, 24 h; method in brief: as §5
[37] = tested on: Plasmodium falciparum; assay: Antiplasmodial activity against chloroquine-sensitive Plasmodium falciparum 3D7 infected in erythrocytes assessed as parasite growth inhibition after 72 hrs by SYBR green I staining-based fluorescence assay; assay type: functional, organism-based; conditions: 3D7, 72 h
[38] = tested on: Liver microsomes; assay: Metabolic stability in human liver microsomes assessed as formation of metabolite M5 at 10 uM by LC-MS analysis in presence of UDPGA; assay type: ADME, Microsome; method in brief: as §4
[39] = Metabolic stability in human liver microsomes assessed as compound remaining at 10 uM after 24 hrs by LC-MS analysis in presence of UDPGA; assay type: ADME, Microsome; conditions: read-out: Stability; method in brief: as §5
[40] = tested on: Plasmodium falciparum; assay: Antiplasmodial activity against ring stage of chloroquine-sensitive Plasmodium falciparum MRC-02 infected in human erythrocytes assessed as parasite growth inhibition after 24 hrs by Giemsa staining method; assay type: functional, organism-based; conditions: MRC-02, 24 h
[41] = tested on: Plasmodium falciparum; assay: Antiplasmodial activity against chloroquine-sensitive Plasmodium falciparum MRC-02 assessed as suppression of parasitemia at 50 mg/kg, po by in vivo model study; assay type: functional
[42] = Apparent clearance in Swiss mouse at 50 mg/kg, ip after 1 to 24 hrs by LC-MS/MS analysis; assay type: ADME, organism-based; set-up: dose 50 mg/kg, route intraperitoneal; conditions: in vivo, read-out: CL(app)
[43] = tested on: Plasmodium berghei; assay: Antimalarial activity against Plasmodium berghei ANKA infected in NMRI mouse assessed as reduction of parasitemia at 10 mg/kg, po qd administered 3 days by flow cytometric analysis; assay type: functional; set-up: scale not given: the % may be the effect or the level left

CC1=C2Cc3cc(ccc3O)C(=O)O[C@H](C(C)(C)Br)CC[C@](C)(O)[C@H](Br)CC[C@]2(C)[C@@H](Br)CC1
AUC [1]: 20000 ng·h/mL | AUC [2]: 26000 ng·h/mL | Stability [3]: Stable | metabolised at 48 h, 150 µM [4]: 27% | Stability [5]: Unstable | metabolised at 24 h, 10 µM [6]: 55% | Stability [7]: Unstable | Stability [8]: Stable | Vd [9]: 0.95 L/kg | t1/2 [10]: 20 h | t1/2 [11]: 14 h | C0 [12]: 24000 ng/mL | Stability [13]: Unstable | Stability [14]: Unstable | Stability [15]: Unstable | t1/2 [16]: 6.6 h | clearance [17]: 16 mL/min/kg | Stability [18]: Unstable | Stability [19]: Unstable | metabolised at 24 h, 10 µM [20]: 61% | half-life [21]: 0.75 h | Stability [22]: Stable | IC50 [23]: 377 nM | Stability [24]: Stable | Tmax [25]: 1.5 h | Activity [26]: Non-toxic | Activity [27]: 47% | Stability [28]: Unstable | Stability [29]: Unstable | ka [30]: 0.24 h⁻¹ | t1/2 [31]: 9.5 h | Cmax [32]: 5800 ng/mL | CLint [33]: 0.72 mL/min/kg | Stability [34]: Stable | k el [35]: 0.000258 s⁻¹ | Drug metabolism [36]: 21% | IC50 [37]: 499 nM | Stability [38]: Unstable | remaining at 24 h, 10 µM [39]: 15.3%

CC(=O)Oc1ccc2cc1CC1=C(C)CC[C@H](Br)[C@@]1(C)CC[C@@H](Br)[C@@](C)(O)CC[C@@H](C(C)(C)Br)OC2=O
IC50 [37]: 241 nM

CC(=O)OC[C@@H]1CC[C@]2(C)C(C)=CC(=O)C[C@H]2[C@]1(C)CCC1=CCOC1=O
IC50 [40]: 8800 nM | Activity [41]: 45%

CCN(CC)CCCC(C)Nc1ccnc2cc(Cl)ccc12 (centres undefined) [CHLOROQUINE]
CL/F [42]: 17 mL/min/kg

C[C@H]1Cc2c([nH]c3cc(Cl)c(F)cc23)[C@@]2(N1)C(=O)Nc1ccc(Cl)cc12 [CIPARGAMIN]
Activity [43]: 99%
